For one compound, inhibition results are on record in PubChem BioAssay AID1257 (The Scripps Research Institute Molecular Screening Center, 2008).

The list shows a part of the results. A number with no mark means an inactive call.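 Rule for the calls: active = mean inhibition of triplicate wells above the hit cutoff set in the primary screen (cut at about 17% in these data); inactive = the rest.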

This assay addresses Neuropeptide Y receptor type 2 (Homo sapiens) (UniProt P49146). In words: blockers of human NPY-Y2 signalling – HEK293-CNG cells, membrane potential fluorescence, triplicate, confirmation (AID 1257).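 Note: 0% = DMSO with NPY challenge and 100% = BIIE0246 high control.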 The following applies: HEK293 NPY-Y2 CNG channel, at 2.8 µM, hits give high values. In a few lines:
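assay system = NPY-Y2 HEK293-CNG cells | times = NPY exposure 60 min at room temperature | technique = voltage-sensitive dye fluorescence | read-out = 30-min to baseline fluorescence ratio, control-normalized | control set = high BIIE0246, low DMSO | repeats = three replicates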

As usually defined, the inhibition is how much of the control response was suppressed.

Chain of Neuropeptide Y receptor type 2 (Homo sapiens) (P49146 whole entry, looked up): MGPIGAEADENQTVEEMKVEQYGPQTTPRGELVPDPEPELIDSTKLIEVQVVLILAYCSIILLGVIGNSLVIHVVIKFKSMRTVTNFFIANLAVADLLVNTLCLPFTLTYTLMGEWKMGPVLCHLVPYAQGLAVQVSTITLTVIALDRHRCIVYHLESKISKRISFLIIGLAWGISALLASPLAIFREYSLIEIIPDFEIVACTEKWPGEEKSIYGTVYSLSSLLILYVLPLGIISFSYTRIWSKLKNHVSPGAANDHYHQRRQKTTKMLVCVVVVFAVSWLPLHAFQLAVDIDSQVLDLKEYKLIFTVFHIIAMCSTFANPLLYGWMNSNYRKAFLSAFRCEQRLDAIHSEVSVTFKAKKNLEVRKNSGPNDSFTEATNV

With `O=C(COC(=O)c1ccccc1)Nc1ccc(Cl)cc1C(=O)c1ccccc1`, the inhibition was 15.9%.
